Results: article PMC3819105 (Biomaterials science, 2013)
Where a SMILES comes first, the peptide text is derived from it. [ ]: non-standard residue; d: D form. Hica(2S) = CC(C)C[C@H](O)C(=O)O

Assays:
[1] = Macroscopic hydrogel degradation visualised with Congo red; format: physicochemical
Method in brief: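 50 µM Congo red added to the aqueous peptide solution (sonicated, held overnight at room temperature) while making 15 mM gels. Gels pipetted into multi-well dishes, immersed in PBS at 37°C and photographed over 28 days.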

[2] = TEM of nanofiber formation and degradation; format: physicochemical; conditions: 2 mM in PBS, 37°C, 7 days
C3H10T½ cells = assay: 3D microgel cell culture; format: cell-based, mouse; conditions: C3H10T½ cells in hydrogel
Method in brief: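 Cells kept in Eagle's Basal Medium with 10% FBS, L-glutamine, 1 mM sodium pyruvate and non-essential amino acids. They were trypsinized, resuspended at 6,000 cells/µL in 10% sucrose with antibiotics, and mixed 1:2 with 22.5 mM aqueous peptide. The mixture (2,000 cells/µL) was pipetted into culture medium in 4–5 µL droplets to gel. Phase contrast imaging at day 3. MTS at 4 h, 3 and 5 days; mean ± SD of 3 wells.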

[3] = Oscillating rheometry of hydrogels; format: physicochemical
Method in brief: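 Peptide held overnight in water at 30 or 15 mM, cast on a glass slide inside an 8-mm filter-paper ring, and gelled under a PBS overlay for 2 h. PBS removed, parallel-plate frequency sweep 0.1–3.162 Hz at 0.1% strain, harmonic distortion under 10%. For ageing, gels held submerged in PBS at 37°C for 1 or 3 days. Mean ± SD of 3–5 separate gels; G'/G'' at 1 Hz compared by ANOVA-Tukey or t-test, p<0.05.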

[4] = Solubility limit in water; format: physicochemical
trypsin = conditions: cited from earlier work
α-chymotrypsin = conditions: cited from earlier work
papain = conditions: cited from earlier work

Row | Compound | Time for which integrity of acellular hydrogel could be maintained ([1]; 15 mM acellular hydrogel, PBS, 37°C) | Gel appearance over 28 days (Congo red stained) ([1]; 15 mM hydrogel, immersed in PBS at 37°C, 28 days, representative of 3 gels) | Nanofiber state by TEM at day 7 [2] | Proliferation of encapsulated cells (C3H10T½ cells; over 5 days, MTS assay, 3 wells) | Morphology of encapsulated cells (C3H10T½ cells; phase contrast) | Storage modulus of hydrogel ([3]; 30 mM hydrogel, PBS-gelled 2 hours, 0.1% strain, mean of 3 – 5 samples) [kPa] | Storage modulus (G') relative to Q11 hydrogel ([3]; 30 mM hydrogels, PBS-gelled 2 hours, 0.1% strain, calculated at 1 Hz) | Change of hydrogel moduli (G', G'') over time ([3]; hydrogels submerged in PBS, 37°C, up to day 3) | solubility [4] [mM] | Resistance to proteolysis (trypsin) | Resistance to proteolysis (α-chymotrypsin) | Resistance to proteolysis (papain)
1 | CC(=O)N[C@@H](CCC(N)=O)C(=O)N[C@@H](CCC(N)=O)C(=O)N[C@@H](CCCCN)C(=O)N[C@@H](Cc1ccccc1)C(=O)N[C@@H](CCC(N)=O)C(=O)O[C@@H](CC(C)C)C(=O)N[C@@H](CCC(N)=O)C(=O)N[C@@H](Cc1ccccc1)C(=O)N[C@@H](CCC(=O)O)C(=O)N[C@@H](CCC(N)=O)C(=O)N[C@@H](CCC(N)=O)C(N)=O [Depsi-L] (Ac-QQKFQ[Hica(2S)]QFEQQ-NH2; N-terminus assumed) | about 14 days | faded and disappeared | shorter and thinner | proliferated | more spread morphology | > 100 | about 6 times | decreased significantly | ≥ 30 | – | – | –
2 | (AEAEAKAK)2 | – | – | – | – | – | – | – | – | – | highly resistant | highly resistant | highly resistant
